Laboratory results from ChEMBL document CHEMBL5724801, “EUbOPEN Chemogenomics Library - Multiplex” (2024).
Where “and” joins values, the source holds several entries; their conditions need not be identical. Equal entries are not always repeated.

Tested on: HEK-293T
Assay: Multiplex assay against HEK293T
Type: toxicity, cell-based
Conditions: human
In short: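 Cells were classed with CellPathfinder machine-learning gating, first as Hoechst high-intensity objects or normal cells, then (normal cells) as healthy, pyknosed or fragmented nuclei, and finally (pyknosed cells) as mitotic or apoptotic. Staining of live cells at seeding used Hoechst33342, BioTracker Green Microtubule Cytoskeleton Dye, MitoTracker Red and Annexin V Alexa Fluor 680, with imaging on a CQ1 microscope at 37°C and 5% CO2 after compound addition. Tubulin, mitochondrial-mass and membrane-permeability phenotypes are per cents of healthy-nucleus cells.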

[1] = 12 h, 1 µM, compound concentration 1 uM
[2] = 12 h, 10 µM, compound concentration 10 uM
[3] = 24 h, 1 µM, compound concentration 1 uM
[4] = 24 h, 10 µM, compound concentration 10 uM
[5] = 48 h, 1 µM, compound concentration 1 uM
[6] = 48 h, 10 µM, compound concentration 10 uM

## Cc1c(Cc2ccc3ccccc3n2)c2cc(F)ccc2n1CC(=O)O [TIMAPIPRANT]
[1]
  Population Apoptotic (%): 42%
  Population Fragmented Nuclei (%): 7% and 6%
  Population Healthy Nuclei (%): 80%
  Population Hoechst High Intensity Objects (%): 10% and 7%
  Population Membrane Permeable-Phenotype (%): 0%
  Population Mitochondria Different-Phenotype (%): 36% and 55%
  Population Mitotic Cells (%): 57%
  Population Normal (%): 89% and 92%
  Population Pyknosed Nuclei (%): 11% and 12%
  Population Tubulin-Different-Phenotype (%): 20% and 16%
  Total Cell Count: 394 and 280
[2]
  Population Apoptotic (%): 32% and 33%
  Population Fragmented Nuclei (%): 7% and 6%
  Population Healthy Nuclei (%): 78%
  Population Hoechst High Intensity Objects (%): 6% and 5%
  Population Membrane Permeable-Phenotype (%): 0%
  Population Mitochondria Different-Phenotype (%): 55% and 63%
  Population Mitotic Cells (%): 67% and 66%
  Population Normal (%): 93% and 94%
  Population Pyknosed Nuclei (%): 14% and 15%
  Population Tubulin-Different-Phenotype (%): 38% and 28%
  Total Cell Count: 434 and 354
[3]
  Population Apoptotic (%): 31% and 53%
  Population Fragmented Nuclei (%): 10% and 7%
  Population Healthy Nuclei (%): 81% and 83%
  Population Hoechst High Intensity Objects (%): 4% and 5%
  Population Membrane Permeable-Phenotype (%): 1% and 0%
  Population Mitochondria Different-Phenotype (%): 20% and 38%
  Population Mitotic Cells (%): 68% and 46%
  Population Normal (%): 95% and 94%
  Population Pyknosed Nuclei (%): 8%
  Population Tubulin-Different-Phenotype (%): 15%
  Total Cell Count: 516 and 381
[4]
  Population Apoptotic (%): 32% and 37%
  Population Fragmented Nuclei (%): 7% and 12%
  Population Healthy Nuclei (%): 78% and 77%
  Population Hoechst High Intensity Objects (%): 4% and 5%
  Population Membrane Permeable-Phenotype (%): 0%
  Population Mitochondria Different-Phenotype (%): 31% and 44%
  Population Mitotic Cells (%): 67% and 62%
  Population Normal (%): 95% and 94%
  Population Pyknosed Nuclei (%): 13% and 10%
  Population Tubulin-Different-Phenotype (%): 28% and 20%
  Total Cell Count: 560 and 475
[5]
  Population Apoptotic (%): 26% and 17%
  Population Fragmented Nuclei (%): 13% and 15%
  Population Healthy Nuclei (%): 78% and 76%
  Population Hoechst High Intensity Objects (%): 2% and 3%
  Population Membrane Permeable-Phenotype (%): 1% and 0%
  Population Mitochondria Different-Phenotype (%): 9% and 25%
  Population Mitotic Cells (%): 73% and 82%
  Population Normal (%): 97% and 96%
  Population Pyknosed Nuclei (%): 8%
  Population Tubulin-Different-Phenotype (%): 6% and 12%
  Total Cell Count: 799 and 566
[6]
  Population Apoptotic (%): 33% and 36%
  Population Fragmented Nuclei (%): 10% and 14%
  Population Healthy Nuclei (%): 79% and 78%
  Population Hoechst High Intensity Objects (%): 4%
  Population Membrane Permeable-Phenotype (%): 1% and 0%
  Population Mitochondria Different-Phenotype (%): 24% and 33%
  Population Mitotic Cells (%): 66% and 63%
  Population Normal (%): 95%
  Population Pyknosed Nuclei (%): 9% and 6%
  Population Tubulin-Different-Phenotype (%): 17% and 16%
  Total Cell Count: 752 and 630

## Cc1cccc(F)c1C(=O)Nc1cnc(-c2cc3c(cc2Cl)OC(F)(F)O3)cn1 [ZEGOCRACTIN]
[1]
  Population Apoptotic (%): 12.35% and 6.45%
  Population Healthy Nuclei (%): 42.98% and 15.89%
  Population Hoechst High Intensity Objects (%): 0.27% and 0%
  Population Membrane Permeable-Phenotype (%): 0% and 4.17%
  Population Mitochondria Different-Phenotype (%): 33.33% and 20.83%
  Population Mitotic Cells (%): 87.65% and 93.55%
  Population Normal (%): 99.73% and 100%
  Population Pyknosed Nuclei (%): 44.63% and 82.12%
  Total Cell Count: 364 and 151
[2]
  Population Apoptotic (%): 18.42% and 16.15%
  Population Fragmented Nuclei (%): 2.44% and 4.03%
  Population Healthy Nuclei (%): 23.41% and 8.72%
  Population Hoechst High Intensity Objects (%): 2.38% and 0%
  Population Membrane Permeable-Phenotype (%): 0% and 7.69%
  Population Mitochondria Different-Phenotype (%): 22.92% and 30.77%
  Population Mitotic Cells (%): 81.58% and 83.85%
  Population Normal (%): 97.62% and 100%
  Population Pyknosed Nuclei (%): 74.15% and 87.25%
  Population Tubulin-Different-Phenotype (%): 37.5% and 23.08%
  Total Cell Count: 210 and 149
[3]
  Population Apoptotic (%): 23.62% and 14.53%
  Population Fragmented Nuclei (%): 12.53% and 3.66%
  Population Healthy Nuclei (%): 61.82% and 25%
  Population Hoechst High Intensity Objects (%): 0.4% and 0%
  Population Membrane Permeable-Phenotype (%): 2.29% and 0%
  Population Mitochondria Different-Phenotype (%): 10.78% and 21.95%
  Population Mitotic Cells (%): 76.38% and 85.47%
  Population Normal (%): 99.6% and 100%
  Population Pyknosed Nuclei (%): 25.66% and 71.34%
  Population Tubulin-Different-Phenotype (%): 10.78% and 17.07%
[4]
  Population Apoptotic (%): 34.16% and 33.09%
  Population Fragmented Nuclei (%): 0.76% and 3.75%
  Population Hoechst High Intensity Objects (%): 0.75% and 0%
  Population Membrane Permeable-Phenotype (%): 0%
  Population Mitochondria Different-Phenotype (%): 52.48% and 27.78%
  Population Mitotic Cells (%): 65.84% and 66.91%
  Population Normal (%): 99.25% and 100%
  Population Pyknosed Nuclei (%): 60.98% and 85%
  Total Cell Count: 266 and 160
[5]
  Population Apoptotic (%): 9.86% and 16.85%
  Population Fragmented Nuclei (%): 5.17% and 0.94%
  Population Healthy Nuclei (%): 80.45% and 57.08%
  Population Hoechst High Intensity Objects (%): 0% and 0.47%
  Population Membrane Permeable-Phenotype (%): 4.53% and 2.48%
  Population Mitochondria Different-Phenotype (%): 22.67% and 22.31%
  Population Mitotic Cells (%): 90.14% and 83.15%
  Population Normal (%): 100% and 99.53%
  Population Pyknosed Nuclei (%): 14.39% and 41.98%
[6]
  Population Apoptotic (%): 30.82% and 29%
  Population Fragmented Nuclei (%): 1.98% and 3.11%
  Population Healthy Nuclei (%): 61.88% and 34.78%
  Population Hoechst High Intensity Objects (%): 0.49% and 2.42%
  Population Membrane Permeable-Phenotype (%): 2% and 0%
  Population Mitochondria Different-Phenotype (%): 76.4% and 44.64%
  Population Mitotic Cells (%): 69.18% and 71%
  Population Normal (%): 99.51% and 97.58%
  Population Pyknosed Nuclei (%): 36.14% and 62.11%
  Total Cell Count: 406 and 165
